# From the EternaBench riboswitch data
# Assays:
# MS2 coat protein [1] = assay: apparent Kd, MS2 coat protein; higher = weaker binding; RNA-MaP array
# Outline: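 Fluorescently labeled MS2 coat protein, from 1.5 nM to 3 μM, was incubated at room temperature with designed RNAs transcribed on an Illumina sequencing chip from sequenced DNA templates. Times ran from 0.8–1.5 h at the lowest concentrations to 10–20 min at the highest, in Tris-HCl pH 7.5 buffer with KCl, MgCl2, BSA, DTT, tRNA and Tween20, with or without input ligand. Each apparent Kd is the median of per-cluster binding-curve fits, and designs with fewer than 10 measured clusters were excluded.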
# MS2 coat protein [2] = assay: apparent Kd, MS2 coat protein; higher = weaker binding; RNA-MaP array; FMN 200 µM where present
# Outline: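 Two titrations, one without ligand and one with constant ligand, were run with SNAP-549-labelled MS2 coat protein from 0.7 or 1.5 nM, doubling to 3 µM. The targets were designs transcribed by stalled E. coli RNA polymerase on Illumina sequencing-chip clusters, in 100 mM Tris-HCl pH 7.5, 80 mM KCl, 4 mM MgCl2, BSA, DTT, yeast tRNA and Tween-20. The apparent Kd is the median of filtered per-cluster binding-curve fits, with green signal normalised to red-channel RNA signal and control-cluster median Fmax.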
# [3] = designed as: OFF switch for flavin mononucleotide, no ligand
# [4] = ligand present: flavin mononucleotide, designed as: OFF switch for flavin mononucleotide
# [5] = designed as: ON switch for flavin mononucleotide, no ligand
# [6] = ligand present: flavin mononucleotide, designed as: ON switch for flavin mononucleotide
sequence,measurement,setting,value
AUGAGUAUUAAAGGAUAUCACUUAAUUGAUUGAUGAGAAGGUUAGAUGGCAUACAUGAGGAUCACCCAUGUGGUUUCAUGCGGU,apparent Kd,MS2 coat protein [1]; [3],86.3 nM
same,apparent Kd,MS2 coat protein [1]; [4],59.2 nM
GACAGAAAGUCAGGAUAUGAACGGUCAUGACAUGAGGAUCACCCAUGUUUCUUGUGCACCCUGCGUCAGAAGGGACUAGUGAGG,apparent Kd,MS2 coat protein [1]; [5],19.3 nM
same,apparent Kd,MS2 coat protein [1]; [6],12.8 nM
CAGAGACAUGAGGAUCACCCAUGUUGAGAUACCAGCUUGGUAUCGAGCCCUUGGCAGCUCGCCCAUCGUCUAUAUCAGCCUGAGC,apparent Kd,"MS2 coat protein [1]; designed as: ON switch for theophylline, no ligand",16.5 nM
same,apparent Kd,"MS2 coat protein [1]; ligand present: theophylline, designed as: ON switch for theophylline",20.2 nM
UUCCACCUAAAGCGUUGCCCUCGUGAUGAUACCAGUUUCAGCGGUAACCCUUGGCAGCAUCGGACAUGAGGAUCACCCAUGUGGA,apparent Kd,"MS2 coat protein [1]; designed as: OFF switch for theophylline, no ligand",106 nM
same,apparent Kd,"MS2 coat protein [1]; ligand present: theophylline, designed as: OFF switch for theophylline",213 nM
AGACCCUAGCAGAAGGCCCGCGACAUCCAAGAGGGAGGAUAUGCCACUAGAGCAAGCUUUGCACAUGAGGAUCACCCAUGUCCU,apparent Kd,MS2 coat protein [1]; [5],132 nM
same,apparent Kd,MS2 coat protein [1]; [6],56.6 nM
CGGGAACAUGAGGAUCACCCAUGUCAGGAUAUACGCGAUGGCAACAGUGAUUGUUUGUGUAGAAGGGACUUACG,apparent Kd,MS2 coat protein [1]; [3],33.3 nM
same,apparent Kd,MS2 coat protein [1]; [4],30.2 nM
AUGGUGGCUUCAGGAUAUCGCAAGUUAAUACGUCCCACAUGAGGAUCACCCAUGUAACGGUGGGUCGAGAAGGGAACCAUCCCG,apparent Kd,MS2 coat protein [1]; [3],90.8 nM
same,apparent Kd,MS2 coat protein [1]; [4],63.5 nM
GUGGCAGGUGUCAGCCACAUGAGGAUCACCCAUGUUACUGAUCAGGAUAUUCGUGUGCGUCGCCGGAAGAAGGGAUUUGGACAU,apparent Kd,MS2 coat protein [1]; [3],123 nM
same,apparent Kd,MS2 coat protein [1]; [4],64.1 nM
AAGGAGUUAGGAUAUCCGUGCGUUGACAUGAGGAUCACCCAUGUGUUGAUAAACCUACUAGGAGAAGGAACGAUAC,apparent Kd,MS2 coat protein [1]; [3],20.7 nM
same,apparent Kd,MS2 coat protein [1]; [4],15.2 nM
GUUAAAGAACGAGGAUAUAUUUGGUGAGGAGUACACAUGAGGAUCACCCAUGUCCAUCCUAUUCCAUAGAAGGCGUAGAGUUUU,apparent Kd,MS2 coat protein [1]; [5],6.71 nM
same,apparent Kd,MS2 coat protein [1]; [6],6.95 nM
AGCUCACAUGAGGAUCACCCAUGUCAAUUGUCAUCCUAUUGUAGAAGGCCGACACUGAUAUUAACGGAGGAUAUACGAGACAAU,apparent Kd,MS2 coat protein [1]; [5],15.2 nM
same,apparent Kd,MS2 coat protein [1]; [6],7.85 nM
AAACACAACCAGAAGGCCAAAACAUGAGGAUCACCCAUGUAGAUAAGAAGAGUAAGCACUGUCAUGGAGGAUAUGGGUCAAAAC,apparent Kd,MS2 coat protein [1]; [5],20.8 nM
same,apparent Kd,MS2 coat protein [1]; [6],7.12 nM
CAGAGCCAAAACAAGGAUAUACAUAACAUUACAUGAGGAUCACCCAUGUUAUAGCUAACCUUGUAGUAGAAGGUGUUUGGCAACAU,apparent Kd,MS2 coat protein [1]; [5],7.36 nM
same,apparent Kd,MS2 coat protein [1]; [6],6.39 nM
CGGCGCUGUCGAGAGGAUAUGCGGUGAUGGACAUGAGGAUCACCCAUGUUAGCGAUAGCAUCACGGUAGAAGGCUCUUACGCCUG,apparent Kd,MS2 coat protein [2]; [5],378 nM
same,apparent Kd,MS2 coat protein [2]; [6],174 nM
GUAGUGUAUGUAGGAUAUGUGAAGCAAAGCUUCACAGAAGGACAUGAGGAUCACCCAUGUAUUGCAGUCUGCAAUCAGACUGCU,apparent Kd,MS2 coat protein [2]; [3],43.4 nM
same,apparent Kd,MS2 coat protein [2]; [4],152 nM
CACCGUUAGUGAGGAUAUCUUACAUGAGGAUCACCCAUGUAAUAAAUGAGAAUUUCGGAUGUAUUAGAGAAGGCACAAAUCGGC,apparent Kd,MS2 coat protein [2]; [3],25.1 nM
same,apparent Kd,MS2 coat protein [2]; [4],24.3 nM
UGCUGGUGACAGCAUCCAUCAAAACAUGAGGAUCACCCAUGUAGAAGGCUGUACGGUUACCGUACAGAGGAUAUACAAUGAUGG,apparent Kd,MS2 coat protein [2]; [3],7.27 nM
same,apparent Kd,MS2 coat protein [2]; [4],8.69 nM
AUCUUCGGAGGAUAUUCUCCGUCACACAUGAGGAUCACCCAUGUCAUUCGAAUGGGUUCGGAAGAAGGUCGAAGGU,apparent Kd,MS2 coat protein [2]; [3],236 nM
same,apparent Kd,MS2 coat protein [2]; [4],171 nM
UACUGACAUGAGGAUCACCCAUGUGAGGAUAUUCUCCUGCUAAAUUAAUGGUGGGUGUGAAGAAGGCACAAGGA,apparent Kd,MS2 coat protein [2]; [3],37.3 nM
same,apparent Kd,MS2 coat protein [2]; [4],120 nM
AUCAUGAGAGGAUAUACAUGAGGAUCACCCAUGUGGUAAACACCAUGAGCUCAUUUACGUAGAAGGCUCAUUUG,apparent Kd,MS2 coat protein [2]; [3],27.6 nM
same,apparent Kd,MS2 coat protein [2]; [4],61.1 nM
UGUGGUGGUUAGGAUAUAAUUAGAGGUUACUCGUUAGAAGGAGCUACAUGAGGAUCACCCAUGUGACUGUCCGC,apparent Kd,MS2 coat protein [2]; [3],29.8 nM
same,apparent Kd,MS2 coat protein [2]; [4],35.1 nM
AACCUAAAACAGAAGGCCAGCUACAUGAGGAUCACCCAUGUCGAAUCAUGGAGGAUAUGUUGUAAUUUACUCGCAGAUGAGUGC,apparent Kd,MS2 coat protein [2]; [6],5.92 nM
GAGCGAAAGCUCAAUGUCGAUAGCAGAAGGACAUGUAAAAUCAUGAAAACAUGAGGAUCACCCAUGUAGGAUAUGCUAUCGACU,apparent Kd,MS2 coat protein [2]; [3],23 nM
same,apparent Kd,MS2 coat protein [2]; [4],371 nM
CGCACUGAUAGAGGAUAUGUUGUACAUGAGGAUCACCCAUGUGUUUUUGUAUCAAUAUUAGUGAAACAGAAGGCUAUUAGUGCG,apparent Kd,MS2 coat protein [2]; [3],5.65 nM
same,apparent Kd,MS2 coat protein [2]; [4],4.65 nM
UUAUGUUAUGUAGGAUAUCACUUUAAUUGAUUAAUAUAUGAAUAUUGAAUUUGAGAAGGACAUUUACAUGAGGAUCACCCAUGU,apparent Kd,MS2 coat protein [2]; [3],16.2 nM
same,apparent Kd,MS2 coat protein [2]; [4],13.6 nM
GCGAAUCAGUGAGGAUAUACAUAAUUUAUACCUGUAGAAGGCACAAACCUCAAGACAUGAGGAUCACCCAUGUGACAUAUCGCU,apparent Kd,MS2 coat protein [2]; [3],43.3 nM
same,apparent Kd,MS2 coat protein [2]; [4],66.8 nM
